# Measurements gathered from unrelated publications.
# Compare with care: the assays were run in different laboratories.
Compound,target or system,effect on,method,strain,time,measurement,value
O=C(O)c1ccc2c(c1)nc(Nc1cccc(Cl)c1)c1ccncc12,SK-MES-1,cell growth or viability,crystal violet,,48 h,IC50,4.6 µM
Cc1cc(C)c(C#N)c(SCC(=O)Nc2ccccc2)n1,Trypanosoma brucei,parasite growth,resazurin,,,EC50,> 64 µM
Cc1[nH]c(C(=O)Nc2ccc(C(=O)NCc3n[nH]c(=O)o3)cc2N2CCNCC2)c(Cl)c1Cl.Cl,Enterococcus faecium,microbial growth,broth dilution,ATCC35667,,MIC,> 32 µg/mL
Cc1cc(C)c(C#N)c(SCC(=O)c2ccccn2)n1,Trypanosoma brucei,parasite growth,resazurin,,,EC50,> 64 µM
Cc1[nH]c(C(=O)Nc2ccc(C(=O)NCC(=O)O)cc2N2CCN(C(=O)OC(C)(C)C)CC2)c(Cl)c1Cl,Enterococcus faecium,microbial growth,broth dilution,ATCC35667,,MIC,> 32 µg/mL
Nc1ccc(/C=C/C(=O)N2CCc3c(oc4c(-c5ccc(F)cc5)cc(-c5ccc(C(=O)N6CCOCC6)nn5)cc34)C2)cn1,CFPAC-1,cell growth or viability,CCK-8,,72 h,IC50,> 20 µM
Cn1nnc(-c2cccnc2SCC(=O)c2ccc(F)cc2)n1,Trypanosoma brucei,parasite growth,resazurin,RHODESIENSE,,EC50,> 64 µM
NNC(=O)c1cn(Cc2ccccc2)c2ccc(Oc3ccccc3)cc2c1=O,Trypanosoma brucei,parasite growth,resazurin,,72 h,EC50,0.43 µM
Nc1ccc(/C=C/C(=O)NCc2cc3cc(-c4ccc(C(=O)N5CCC(F)(F)CC5)cc4)cc(-c4ccc(F)cc4)c3o2)cn1,CFPAC-1,cell growth or viability,CCK-8,,72 h,IC50,> 20 µM
Cl.N[C@@H]1CCN(c2cc(C(=O)NCC(=O)O)ccc2NC(=O)c2cc(Br)c(Br)[nH]2)C1,Enterococcus faecium,microbial growth,broth dilution,ATCC35667,,MIC,> 32 µg/mL
C=CC(=O)NC1CCN(c2ncc3ncnc(Nc4ccc(Oc5ccc6c(c5)ncn6C)c(C)c4)c3n2)CC1,DoTc2-4510,cell growth or viability,,,,EC50,5.24 µM
Cc1[nH]c(C(=O)Nc2ccc(C(=O)NCC(=O)O)cc2N2CC[C@H](N)C2)c(Cl)c1Cl.Cl,Enterococcus faecium,microbial growth,broth dilution,ATCC35667,,MIC,> 32 µg/mL
COc1ccc2c(c1)c(=O)c(C(=O)N/N=C/c1ccc([N+](=O)[O-])s1)cn2Cc1ccccc1,Trypanosoma brucei,parasite growth,resazurin,,72 h,EC50,0.41 µM
CC(C)(C)OC(=O)N1CCN(c2cc(C(=O)NCC(=O)O)ccc2NC(=O)c2cc(Br)c(Br)[nH]2)CC1,Enterococcus faecium,microbial growth,broth dilution,ATCC35667,,MIC,> 32 µg/mL
Cc1cc(C)c(C(N)=O)c(SCC(=O)c2ccc(Cl)cc2Cl)n1,Trypanosoma brucei,parasite growth,resazurin,RHODESIENSE,,EC50,> 64 µM
